In ChEMBL document CHEMBL2396604, “Synthesis and structure activity relationship of tetrahydroisoquinoline-based potentiators of GluN2C and GluN2D containing N-methyl-D-aspartate receptors” (J Med Chem, 2013):

Columns and labels:
[1] = target: Sodium-dependent dopamine transporter (Homo sapiens) (UniProt Q01959); experiment: Inhibition of dopamine transporter (unknown origin) at 5 uM by psychoactive drug screening programme assay
Summary of the method: (§1)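 Radioligand binding screen run by PDSP. Displacement of ligand binding was measured with test compound at 5 µM, n=4 per target.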

[2] = target: Muscarinic acetylcholine receptor M5 (Homo sapiens) (UniProt P08912); experiment: Inhibition of M5 receptor (unknown origin) at 5 uM by psychoactive drug screening programme assay; summary of the method: as §1
[3] = target: Muscarinic acetylcholine receptor M4 (Homo sapiens) (UniProt P08173); experiment: Inhibition of M4 receptor (unknown origin) at 5 uM by psychoactive drug screening programme assay; summary of the method: as §1
Chain of Muscarinic acetylcholine receptor M4 (Homo sapiens) (P08173 whole entry): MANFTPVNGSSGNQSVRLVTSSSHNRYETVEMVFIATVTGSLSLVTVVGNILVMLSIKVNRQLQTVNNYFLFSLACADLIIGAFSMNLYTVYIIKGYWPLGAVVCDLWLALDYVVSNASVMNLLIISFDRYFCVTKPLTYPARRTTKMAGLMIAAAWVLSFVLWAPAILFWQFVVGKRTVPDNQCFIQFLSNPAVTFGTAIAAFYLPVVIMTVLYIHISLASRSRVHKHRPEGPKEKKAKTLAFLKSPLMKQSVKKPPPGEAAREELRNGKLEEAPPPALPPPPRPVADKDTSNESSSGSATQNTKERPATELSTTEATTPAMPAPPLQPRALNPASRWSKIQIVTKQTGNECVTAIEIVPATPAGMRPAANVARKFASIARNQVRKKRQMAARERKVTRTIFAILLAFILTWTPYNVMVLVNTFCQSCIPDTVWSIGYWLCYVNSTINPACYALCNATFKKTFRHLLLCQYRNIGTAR

[4] = target: Muscarinic acetylcholine receptor M3 (Homo sapiens) (UniProt P20309); experiment: Inhibition of M3 receptor (unknown origin) at 5 uM by psychoactive drug screening programme assay; summary of the method: as §1
[5] = target: Muscarinic acetylcholine receptor M1 (Homo sapiens) (UniProt P11229); experiment: Inhibition of M1 receptor (unknown origin) at 5 uM by psychoactive drug screening programme assay; summary of the method: as §1
Chain of Muscarinic acetylcholine receptor M1 (Homo sapiens) (P11229 whole entry): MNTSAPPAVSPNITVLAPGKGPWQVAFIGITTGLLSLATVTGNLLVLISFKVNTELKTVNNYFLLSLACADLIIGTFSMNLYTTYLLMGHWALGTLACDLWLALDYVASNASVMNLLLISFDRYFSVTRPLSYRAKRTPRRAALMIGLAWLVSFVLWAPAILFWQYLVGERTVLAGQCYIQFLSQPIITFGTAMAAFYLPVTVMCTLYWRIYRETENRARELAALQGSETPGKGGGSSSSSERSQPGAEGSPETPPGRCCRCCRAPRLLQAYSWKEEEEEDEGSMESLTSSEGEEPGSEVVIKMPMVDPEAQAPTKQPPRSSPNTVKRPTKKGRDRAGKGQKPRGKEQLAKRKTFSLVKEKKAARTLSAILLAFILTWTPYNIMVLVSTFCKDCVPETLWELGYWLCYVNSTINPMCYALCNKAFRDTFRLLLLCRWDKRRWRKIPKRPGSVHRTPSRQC

[6] = target: Histamine H3 receptor (Homo sapiens) (UniProt Q9Y5N1); experiment: Inhibition of H3 histamine receptor (unknown origin) at 5 uM by psychoactive drug screening programme assay; summary of the method: as §1
Chain of Histamine H3 receptor (Homo sapiens) (Q9Y5N1 whole entry): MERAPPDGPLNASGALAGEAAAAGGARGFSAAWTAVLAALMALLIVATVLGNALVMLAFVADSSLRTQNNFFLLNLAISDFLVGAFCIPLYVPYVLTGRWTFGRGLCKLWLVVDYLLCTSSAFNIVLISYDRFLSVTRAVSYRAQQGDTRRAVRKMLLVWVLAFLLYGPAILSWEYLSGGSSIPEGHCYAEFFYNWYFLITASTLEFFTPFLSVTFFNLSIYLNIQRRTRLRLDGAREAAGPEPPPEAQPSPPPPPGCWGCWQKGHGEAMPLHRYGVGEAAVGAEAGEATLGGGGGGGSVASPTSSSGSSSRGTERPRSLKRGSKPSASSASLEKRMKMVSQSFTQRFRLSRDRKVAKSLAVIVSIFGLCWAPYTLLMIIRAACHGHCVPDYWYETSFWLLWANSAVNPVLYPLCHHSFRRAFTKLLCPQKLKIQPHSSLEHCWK

[7] = target: Histamine H2 receptor (Homo sapiens) (UniProt P25021); experiment: Inhibition of H2 histamine receptor (unknown origin) at 5 uM by psychoactive drug screening programme assay; summary of the method: as §1
[8] = target: D(4) dopamine receptor (Homo sapiens) (UniProt P21917); experiment: Inhibition of dopamine D4 receptor (unknown origin) at 5 uM by psychoactive drug screening programme assay; summary of the method: as §1
[9] = target: D(1B) dopamine receptor (Homo sapiens) (UniProt P21918); experiment: Inhibition of dopamine D5 receptor (unknown origin) at 5 uM by psychoactive drug screening programme assay; summary of the method: as §1
[10] = target: D(3) dopamine receptor (Homo sapiens) (UniProt P35462); experiment: Inhibition of dopamine D3 receptor (unknown origin) at 5 uM by psychoactive drug screening programme assay; summary of the method: as §1
Chain of D(3) dopamine receptor (Homo sapiens) (P35462 whole entry): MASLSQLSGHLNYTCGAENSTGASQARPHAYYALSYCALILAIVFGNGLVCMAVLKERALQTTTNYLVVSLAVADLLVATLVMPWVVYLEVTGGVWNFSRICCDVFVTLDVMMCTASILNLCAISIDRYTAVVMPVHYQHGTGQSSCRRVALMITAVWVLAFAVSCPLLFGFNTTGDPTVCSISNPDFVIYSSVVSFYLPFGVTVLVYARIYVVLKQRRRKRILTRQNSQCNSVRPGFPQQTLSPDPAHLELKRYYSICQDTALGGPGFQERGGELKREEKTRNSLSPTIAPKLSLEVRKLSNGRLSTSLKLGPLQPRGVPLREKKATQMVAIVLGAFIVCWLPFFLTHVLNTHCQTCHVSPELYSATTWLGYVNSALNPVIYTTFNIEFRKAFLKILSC

[11] = target: D(2) dopamine receptor (Homo sapiens) (UniProt P14416); experiment: Inhibition of dopamine D2 receptor (unknown origin) at 5 uM by psychoactive drug screening programme assay; summary of the method: as §1
Chain of D(2) dopamine receptor (Homo sapiens) (P14416 whole entry): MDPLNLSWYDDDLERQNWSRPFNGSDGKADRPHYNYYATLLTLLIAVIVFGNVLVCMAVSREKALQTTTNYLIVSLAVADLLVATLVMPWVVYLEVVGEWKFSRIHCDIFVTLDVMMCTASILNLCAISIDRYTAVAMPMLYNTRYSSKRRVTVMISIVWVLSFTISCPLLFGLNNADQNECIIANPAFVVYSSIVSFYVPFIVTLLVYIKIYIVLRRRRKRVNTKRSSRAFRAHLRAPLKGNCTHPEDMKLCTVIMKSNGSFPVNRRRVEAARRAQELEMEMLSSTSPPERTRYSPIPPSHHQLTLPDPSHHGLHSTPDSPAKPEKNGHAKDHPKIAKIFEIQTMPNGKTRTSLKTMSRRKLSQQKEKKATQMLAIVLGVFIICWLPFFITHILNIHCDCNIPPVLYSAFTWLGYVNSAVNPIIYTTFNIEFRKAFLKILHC

[12] = target: Beta-3 adrenergic receptor (Homo sapiens) (UniProt P13945); experiment: Inhibition of adrenergic beta3 receptor (unknown origin) at 5 uM by psychoactive drug screening programme assay; summary of the method: as §1
[13] = target: Beta-2 adrenergic receptor (Homo sapiens) (UniProt P07550); experiment: Inhibition of adrenergic beta2 receptor (unknown origin) at 5 uM by psychoactive drug screening programme assay; summary of the method: as §1
[14] = target: Alpha-2C adrenergic receptor (Homo sapiens) (UniProt P18825); experiment: Inhibition of adrenergic alpha2C receptor (unknown origin) at 5 uM by psychoactive drug screening programme assay; summary of the method: as §1
[15] = target: Alpha-2B adrenergic receptor (Homo sapiens) (UniProt P18089); experiment: Inhibition of adrenergic alpha2B receptor (unknown origin) at 5 uM by psychoactive drug screening programme assay; summary of the method: as §1
[16] = target: Alpha-1D adrenergic receptor (Homo sapiens) (UniProt P25100); experiment: Inhibition of adrenergic alpha1D receptor (unknown origin) at 5 uM by psychoactive drug screening programme assay; summary of the method: as §1
Chain of Alpha-1D adrenergic receptor (Homo sapiens) (P25100 whole entry): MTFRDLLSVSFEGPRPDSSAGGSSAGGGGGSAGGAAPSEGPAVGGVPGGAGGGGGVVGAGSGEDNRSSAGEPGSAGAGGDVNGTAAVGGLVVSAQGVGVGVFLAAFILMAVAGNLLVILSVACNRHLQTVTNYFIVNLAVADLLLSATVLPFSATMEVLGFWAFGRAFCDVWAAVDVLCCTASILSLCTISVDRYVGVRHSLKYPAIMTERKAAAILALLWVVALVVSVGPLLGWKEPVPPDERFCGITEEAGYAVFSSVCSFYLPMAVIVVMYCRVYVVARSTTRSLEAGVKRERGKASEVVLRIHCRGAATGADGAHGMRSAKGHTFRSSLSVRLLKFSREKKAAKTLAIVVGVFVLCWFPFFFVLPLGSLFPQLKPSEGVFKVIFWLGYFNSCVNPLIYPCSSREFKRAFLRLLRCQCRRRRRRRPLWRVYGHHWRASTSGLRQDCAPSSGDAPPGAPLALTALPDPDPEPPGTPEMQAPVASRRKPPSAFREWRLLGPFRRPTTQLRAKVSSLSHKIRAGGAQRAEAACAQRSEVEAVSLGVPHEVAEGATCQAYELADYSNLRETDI

[17] = target: 5-hydroxytryptamine receptor 1D (Homo sapiens) (UniProt P28221); experiment: Inhibition of serotonin 5-HT1D receptor (unknown origin) at 5 uM by psychoactive drug screening programme assay; summary of the method: as §1
[18] = target: 5-hydroxytryptamine receptor 1A (Homo sapiens) (UniProt P08908); experiment: Inhibition of serotonin 5-HT1A receptor (unknown origin) at 5 uM by psychoactive drug screening programme assay; summary of the method: as §1
[19] = target: P2X purinoceptor 2 (Homo sapiens) (UniProt Q9UBL9); experiment: Activity at human recombinant purinergic P2X2 receptor expressed in Xenopus oocytes assessed as effect on ATP-induced activation at 3 uM by two-electrode voltage clamp technique relative to control; assay type: cell-based; conditions: Oocyte
Chain of P2X purinoceptor 2 (Homo sapiens) (Q9UBL9 whole entry, the tested form may be a part): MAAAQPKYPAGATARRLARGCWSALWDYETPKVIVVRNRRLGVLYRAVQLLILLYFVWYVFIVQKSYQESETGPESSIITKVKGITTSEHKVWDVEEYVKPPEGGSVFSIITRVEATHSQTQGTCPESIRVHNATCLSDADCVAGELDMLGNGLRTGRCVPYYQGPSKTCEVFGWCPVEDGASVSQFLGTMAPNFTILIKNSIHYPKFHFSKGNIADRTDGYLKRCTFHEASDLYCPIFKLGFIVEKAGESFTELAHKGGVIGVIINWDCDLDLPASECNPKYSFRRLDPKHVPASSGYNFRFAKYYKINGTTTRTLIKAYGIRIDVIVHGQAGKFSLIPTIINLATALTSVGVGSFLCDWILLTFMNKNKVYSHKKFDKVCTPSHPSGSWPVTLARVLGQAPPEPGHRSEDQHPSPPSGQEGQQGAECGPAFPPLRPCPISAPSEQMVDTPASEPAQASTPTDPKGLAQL
Summary of the method: (§2)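 Two-electrode voltage clamp of Xenopus oocytes injected with 1–5 ng cRNA and kept in Barth's solution at 15°C for 2–5 days. Oocytes were perfused with 90 mM NaCl, 1.0 KCl, 0.5 BaCl2, 0.005 EDTA, 10 HEPES, pH 7.4, 23°C, and held at -40 mV. Compound was co-applied at 3 µM with agonist from 20 mM DMSO stocks, final DMSO 0.05–0.5%.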

[20] = target: Neuronal acetylcholine receptor subunit alpha-7 (Homo sapiens) (UniProt P36544); experiment: Activity at human recombinant alpha7 nAChR expressed in Xenopus oocytes assessed as effect on acetylcholine-induced activation at 3 uM by two-electrode voltage clamp technique relative to control; assay type: cell-based; conditions: Oocyte; summary of the method: as §2
Chain of Neuronal acetylcholine receptor subunit alpha-7 (Homo sapiens) (P36544 whole entry): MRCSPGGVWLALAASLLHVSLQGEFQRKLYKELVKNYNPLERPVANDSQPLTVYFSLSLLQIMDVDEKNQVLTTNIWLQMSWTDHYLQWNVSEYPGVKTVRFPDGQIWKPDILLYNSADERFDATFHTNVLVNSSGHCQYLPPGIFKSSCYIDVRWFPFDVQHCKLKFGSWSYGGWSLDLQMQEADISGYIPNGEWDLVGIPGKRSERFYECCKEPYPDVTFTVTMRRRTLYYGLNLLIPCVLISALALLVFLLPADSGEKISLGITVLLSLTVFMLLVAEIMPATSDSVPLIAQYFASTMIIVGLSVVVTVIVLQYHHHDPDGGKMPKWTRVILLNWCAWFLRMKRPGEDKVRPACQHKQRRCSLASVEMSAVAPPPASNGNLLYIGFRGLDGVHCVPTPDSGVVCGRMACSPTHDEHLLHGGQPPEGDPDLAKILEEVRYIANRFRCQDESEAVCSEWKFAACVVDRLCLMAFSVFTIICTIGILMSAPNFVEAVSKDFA

[21] = target: Neuronal acetylcholine receptor; alpha3/beta4 (Homo sapiens) (UniProt P30926+P32297); experiment: Activity at human recombinant alpha3beta4 nAChR expressed in Xenopus oocytes assessed as effect on acetylcholine-induced activation at 3 uM by two-electrode voltage clamp technique relative to control; assay type: cell-based; conditions: Oocyte; summary of the method: as §2
[22] = test system: Oocyte; experiment: Activity at mouse recombinant alpha1beta1gammadelta nAChR expressed in Xenopus oocytes assessed as effect on acetylcholine-induced activation at 3 uM by two-electrode voltage clamp technique relative to control; assay type: cell-based; summary of the method: as §2
[23] = target: Glycine receptor subunit alpha-1 (Rattus norvegicus) (UniProt P07727); experiment: Activity at rat recombinant glycine alpha1 receptor expressed in Xenopus oocytes assessed as effect on glycine-induced activation at 3 uM by two-electrode voltage clamp technique relative to control; assay type: cell-based; conditions: Oocyte; summary of the method: as §2
[24] = target: Gamma-aminobutyric acid receptor subunit rho-1 (Homo sapiens) (UniProt P24046); experiment: Activity at human recombinant GABA(C) receptor expressed in Xenopus oocytes assessed as effect on GABA-induced activation at 3 uM by two-electrode voltage clamp technique relative to control; assay type: cell-based; conditions: Oocyte; summary of the method: as §2
Chain of Gamma-aminobutyric acid receptor subunit rho-1 (Homo sapiens) (P24046 whole entry): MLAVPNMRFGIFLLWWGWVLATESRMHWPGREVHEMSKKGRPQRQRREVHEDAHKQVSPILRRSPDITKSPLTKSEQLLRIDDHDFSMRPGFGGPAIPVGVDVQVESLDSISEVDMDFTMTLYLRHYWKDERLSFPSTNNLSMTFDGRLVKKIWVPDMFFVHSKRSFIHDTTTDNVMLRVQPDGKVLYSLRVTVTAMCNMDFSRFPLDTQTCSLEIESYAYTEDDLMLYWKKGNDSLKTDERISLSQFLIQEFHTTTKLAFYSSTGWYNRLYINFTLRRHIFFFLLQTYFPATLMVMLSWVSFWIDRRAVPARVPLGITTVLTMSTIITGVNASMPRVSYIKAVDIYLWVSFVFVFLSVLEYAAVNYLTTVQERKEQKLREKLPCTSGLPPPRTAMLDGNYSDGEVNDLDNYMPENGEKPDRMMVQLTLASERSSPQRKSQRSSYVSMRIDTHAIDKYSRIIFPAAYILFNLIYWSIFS

[25] = target: Ionotropic glutamate receptor kainate 2/5 (Rattus norvegicus) (UniProt P42260+Q63273); experiment: Activity at rat recombinant GluK2/GluK5 receptor expressed in Xenopus oocytes assessed as effect on glutamate-induced response at 3 uM by two-electrode voltage clamp technique relative to control; assay type: cell-based; conditions: Oocyte; summary of the method: as §2
[26] = target: 5-hydroxytryptamine receptor 3A (Rattus norvegicus) (UniProt P35563); experiment: Activity at rat recombinant serotonin 5-HT3A receptor expressed in Xenopus oocytes assessed as effect on serotonin-induced activation at 3 uM by two-electrode voltage clamp technique relative to control; assay type: cell-based; conditions: Oocyte; summary of the method: as §2
Chain of 5-hydroxytryptamine receptor 3A (Rattus norvegicus) (P35563 whole entry): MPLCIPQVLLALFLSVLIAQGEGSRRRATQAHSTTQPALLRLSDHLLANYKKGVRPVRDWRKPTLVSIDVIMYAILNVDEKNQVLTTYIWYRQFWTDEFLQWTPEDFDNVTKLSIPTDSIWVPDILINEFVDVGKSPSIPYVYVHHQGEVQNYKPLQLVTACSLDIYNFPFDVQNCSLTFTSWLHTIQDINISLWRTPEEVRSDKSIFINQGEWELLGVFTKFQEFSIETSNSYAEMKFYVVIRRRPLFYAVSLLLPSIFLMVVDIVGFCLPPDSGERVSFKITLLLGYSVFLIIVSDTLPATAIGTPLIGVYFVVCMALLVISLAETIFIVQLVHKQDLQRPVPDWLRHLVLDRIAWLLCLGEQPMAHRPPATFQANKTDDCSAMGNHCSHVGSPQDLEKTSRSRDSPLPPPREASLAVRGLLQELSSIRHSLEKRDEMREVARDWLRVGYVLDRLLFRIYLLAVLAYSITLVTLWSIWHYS

[27] = target: Ionotropic glutamate receptor NMDA 1/2D (Rattus norvegicus) (UniProt P35439+Q62645); experiment: Activity at rat recombinant GluN1/GluN2D receptor expressed in Xenopus oocytes assessesed as effect of glycine/glutamate-induced response at 3 uM by two-electrode voltage clamp technique relative to control; assay type: cell-based; conditions: Oocyte; summary of the method: as §2
[28] = target: Ionotropic glutamate receptor NMDA 1/2D (Rattus norvegicus, UniProt P35439+Q62645); experiment: Activity at rat recombinant GluN1/GluN2D receptor assessed as potentiation of glycine/glutamate-induced activation by two-electrode voltage clamp technique; assay type: protein-complex assay
[29] = target: Glutamate NMDA receptor; Grin1/Grin2c (Rattus norvegicus, UniProt P35439+Q00961); experiment: Activity at rat recombinant GluN1/GluN2C receptor assessed as potentiation of glycine/glutamate-induced activation by two-electrode voltage clamp technique; assay type: protein-complex assay
[30] = target: Neuronal acetylcholine receptor; alpha4/beta2 (Homo sapiens) (UniProt P17787+P43681); experiment: Activity at human recombinant alpha4beta2 nAChR expressed in Xenopus oocytes assessed as effect on acetylcholine-induced activation at 3 uM by two-electrode voltage clamp technique relative to control; assay type: cell-based; conditions: Oocyte; summary of the method: as §2

With `COc1ccc(OCC2c3ccc(OCc4ccccc4)cc3CCN2C(=O)c2cccc(Br)c2)cc1` (stereo not given) the inhibition [1] was less than 50%, the inhibition [2] was less than 50% and the inhibition [3] was less than 50%. It also gave an inhibition [4] of less than 50%, an inhibition [5] of less than 50% and an inhibition [6] of less than 50%. It also gave an inhibition [7] of less than 50%, an inhibition [8] of less than 50% and an inhibition [9] of less than 50%. It also gave an inhibition [10] of less than 50%, an inhibition [11] of less than 50% and an inhibition [12] of less than 50%. For the same molecule, the inhibition [13] was less than 50%, the inhibition [14] was less than 50% and the inhibition [15] was less than 50%. It also gave an inhibition [16] of less than 50%, an inhibition [17] of less than 50% and an inhibition [18] of less than 50%. For the same molecule, the Activity [19] was 94%, the Activity [20] was 90% and the Activity [21] was 95%. For the same molecule, the Activity [22] was 105%, the Activity [23] was 91% and the Activity [24] was 99%. For the same molecule, the Activity [25] was 103%, the Activity [26] was 93% and the Activity [27] was 213%. For the same molecule, the EC50 [28] was 300 nM, the EC50 [29] was 300 nM and the Activity [30] was 91%.
